ChEMBL document CHEMBL1212739, “Clindamycin-induced CovS-mediated regulation of the production of virulent exoproteins streptolysin O, NAD glycohydrolase, and streptokinase in Streptococcus pyogenes” (2010)
Activity calls are given as the source filed them. No cut-off for these calls is given here.

Tests used:
Streptococcus pyogenes [1] = experiment: Induction of nga mRNA expression in drug-resistant Streptococcus pyogenes D2TY at 1 ug/ml by Northern blot analysis; type: functional, organism-based
Method in brief: (§1)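 Cells grown static at 37°C in 5 ml BHI-YE, with 1 μg/ml CLI or none added at inoculation, and harvested at OD660 ≈0.8 (late log). Total RNA was DNase-treated. About 1 μg was run on 1% agarose with 1.1 M formaldehyde and blotted to nylon. Probes were 32P-labeled nga, slo, ska, covS or covR DNA, quantified by autoradiography/bioimaging. Triplicate assays from at least two independent cultures.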

Streptococcus pyogenes [2] = experiment: Decrease in ska mRNA expression in drug-resistant Streptococcus pyogenes D2TY isogenic delta covS mutant in BHI-YE supplemented medium at 1 ug/ml by Northern blot analysis; type: functional, organism-based; method in brief: as §1
Streptococcus pyogenes [3] = experiment: Decrease in Ska protein production in drug-resistant Streptococcus pyogenes D2TY isogenic delta covS mutant in BHI-YE supplemented medium at 1 ug/ml by Western blot analysis; type: functional, organism-based
Method in brief: (§2)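 Strain D2TY or its covS knockout, grown from −80°C stock at 37°C without agitation in 5 ml BHI-YE (0.3% yeast extract) containing protease inhibitor E-64, with or without 1 μg/ml CLI. Supernatant proteins run on SDS-PAGE and blotted to PVDF. Rabbit anti-Slo, anti-Nga or anti-Ska (1:2,000) applied for 16 h at room temperature. HRP goat anti-rabbit IgG (1:2,000) used as secondary. Triplicate assays from at least two independent cultures.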

Streptococcus pyogenes [4] = experiment: Decrease in slo mRNA expression in drug-resistant Streptococcus pyogenes D2TY isogenic delta covS mutant in BHI-YE supplemented medium at 1 ug/ml by Northern blot analysis; type: functional, organism-based; method in brief: as §1
Streptococcus pyogenes [5] = experiment: Induction of covR mRNA expression in drug-resistant Streptococcus pyogenes D2TY delta covS mutant at 1 ug/ml by Northern blot analysis; type: functional, organism-based; method in brief: as §1
Streptococcus pyogenes [6] = experiment: Induction of Ska protein production in drug-resistant Streptococcus pyogenes D2TY at 1 ug/ml by Western blot analysis; type: functional, organism-based; method in brief: as §2
Streptococcus pyogenes [7] = experiment: Antibacterial activity against Streptococcus pyogenes D2TY; type: functional
Method in brief: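 MICs of clindamycin hydrochloride determined for S. pyogenes M1 strain D2TY (STSS clinical isolate) by broth microdilution and by Etest, following CLSI guidelines. Bacteria grown at 37°C without agitation in brain heart infusion broth with 0.3% yeast extract. Resistance breakpoint taken as MIC above 1 μg/ml.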

Streptococcus pyogenes [8] = experiment: Induction of Slo protein production in drug-resistant Streptococcus pyogenes D2TY at 1 ug/ml by Western blot analysis; type: functional, organism-based; method in brief: as §2
Streptococcus pyogenes [9] = experiment: Induction of Nga protein production in drug-resistant Streptococcus pyogenes D2TY at 1 ug/ml by Western blot analysis; type: functional, organism-based; method in brief: as §2
Streptococcus pyogenes [10] = experiment: Decrease in Nga protein production in drug-resistant Streptococcus pyogenes D2TY isogenic delta covS mutant in BHI-YE supplemented medium at 1 ug/ml by Western blot analysis; type: functional, organism-based; method in brief: as §2
Streptococcus pyogenes [11] = experiment: Induction of covS mRNA expression in drug-resistant Streptococcus pyogenes D2TY delta covS mutant at 1 ug/ml by Northern blot analysis; type: functional, organism-based; method in brief: as §1
Streptococcus pyogenes [12] = experiment: Induction of ska mRNA expression in drug-resistant Streptococcus pyogenes D2TY at 1 ug/ml by Northern blot analysis; type: functional, organism-based; method in brief: as §1
Streptococcus pyogenes [13] = experiment: Decrease in nga mRNA expression in drug-resistant Streptococcus pyogenes D2TY isogenic delta covS mutant in BHI-YE supplemented medium at 1 ug/ml by Northern blot analysis; type: functional, organism-based; method in brief: as §1
Streptococcus pyogenes [14] = experiment: Decrease in Slo protein production in drug-resistant Streptococcus pyogenes D2TY isogenic delta covS mutant in BHI-YE supplemented medium at 1 ug/ml by Western blot analysis; type: functional, organism-based; method in brief: as §2
Streptococcus pyogenes [15] = experiment: Induction of covS mRNA expression in drug-resistant Streptococcus pyogenes D2TY in BHI-YE supplemented medium at 1 ug/ml by Northern blot analysis; type: functional, organism-based; method in brief: as §1
Streptococcus pyogenes [16] = experiment: Induction of slo mRNA expression in drug-resistant Streptococcus pyogenes D2TY at 1 ug/ml by Northern blot analysis; type: functional, organism-based; method in brief: as §1
Streptococcus pyogenes [17] = experiment: Induction of two-component sensor kinase CovS expression in drug-resistant Streptococcus pyogenes D2TY delta covS mutant at 1 ug/ml by Northern blot analysis; type: functional, organism-based; method in brief: as §1

Compound: CCC[C@@H]1C[C@@H](C(=O)N[C@@H]([C@H]2O[C@H](SC)[C@H](O)[C@@H](O)[C@H]2O)[C@H](C)Cl)N(C)C1.Cl [CLINDAMYCIN HYDROCHLORIDE]
- Activity (Streptococcus pyogenes [1]): Active
- Activity (Streptococcus pyogenes [2]): Active
- Activity (Streptococcus pyogenes [3]): Active
- Activity (Streptococcus pyogenes [4]): Active
- Activity (Streptococcus pyogenes [5]): inactive
- Activity (Streptococcus pyogenes [6]): Active
- MIC (Streptococcus pyogenes [7]): 256 µg/mL
- Activity (Streptococcus pyogenes [8]): Active
- Activity (Streptococcus pyogenes [9]): Active
- Activity (Streptococcus pyogenes [10]): Active
- Activity (Streptococcus pyogenes [11]): inactive
- Activity (Streptococcus pyogenes [12]): Active
- Activity (Streptococcus pyogenes [13]): Active
- Activity (Streptococcus pyogenes [14]): Active
- Activity (Streptococcus pyogenes [15]): Active
- Activity (Streptococcus pyogenes [16]): Active
- Activity (Streptococcus pyogenes [17]): inactive
